# Shown are actives, neighbours in structure and some others; about 2.2% of the full set was active somewhere.
# TDP2 inh – blocks human TDP2 phosphodiesterase activity. O95551. recombinant TDP2, T5PNP hydrolysis, p-nitrophenol absorbance 415 nm. inhibition, % at 12.8 µM. actives 0.34% (n = 370,000);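 active = inhibition above the mean of all tested compounds plus 3 SD, set per campaign, cut at about 25% in these data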
#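 Incubation: 2 h at 37 °C; Test system: recombinant human TDP2; Quantity: enzyme 120 nM; Read-out basis: percent inhibition; Medium: 50 mM Tris-HCl pH 7.5 with Mg2+, KCl, DTT, BSA; Repeats: single replicate; Compound: 12.8 µM single point, 1% DMSO; Signal: epi absorbance; Reagent: 5 mM T5PNP chromogenic substrate; Benchmarks: no-enzyme high, DMSO-plus-enzyme low.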
# HTRA1 inh – blocks human HTRA1 serine peptidase; Q92743; recombinant HTRA1, FP-rhodamine activity-based probe, fluorescence polarization; inhibition, % at 5.96 µM; actives 0.5% (n = 340,000); in the data active = inhibition above about 36%
# LEDGF integ inh – blocks HIV-1 LEDGF/p75-dependent DNA integration. AID 743269. inhibition, % at 3.7 µM. TR-FRET IN-LEDGF/p75 DNA integration, Eu/Cy5. actives 0.64% (n = 370,000);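 active = inhibition above the screen-wide mean plus 3 SD, cut at about 13% in these data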;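 note: signal is the Cy5 over europium emission ratio at 671 and 618 nm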
# SIAE inh – blocks human sialic acid acetylesterase | SIAE FP-Rh probe binding, fluorescence polarization | inhibition, % at 9.66 µM | actives 0.69% (n = 370,000);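 active = inhibition above a cutoff: mean of compounds within the control limits plus 3 SD of those, cut at about 17% in these data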
# TCR CD3 inh – inhibitors of human TCR-CD3 interaction. actives 0.37% (n = 360,000). inhibition, % at 9.4 µM. TAMRA-labeled TCR probe fluorescence, biochemical; in the data active = inhibition above about 19%;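 note: recombinant mutant TCR 2C K166C tagged with TAMRA read by polarization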
# ABHD4 inh – inhibits mouse alpha/beta hydrolase domain 4. Q8VD66. purified mABHD4, FP-Rh probe fluorescence polarization. inhibition, % at 8.92 µM. actives 0.54% (n = 370,000);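 active = inhibition exceeding the mean over every tested compound plus 3 SD, cut at about 30% in these data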
# Target sequence (Q8VD66 whole entry, looked up, the tested form may be a part): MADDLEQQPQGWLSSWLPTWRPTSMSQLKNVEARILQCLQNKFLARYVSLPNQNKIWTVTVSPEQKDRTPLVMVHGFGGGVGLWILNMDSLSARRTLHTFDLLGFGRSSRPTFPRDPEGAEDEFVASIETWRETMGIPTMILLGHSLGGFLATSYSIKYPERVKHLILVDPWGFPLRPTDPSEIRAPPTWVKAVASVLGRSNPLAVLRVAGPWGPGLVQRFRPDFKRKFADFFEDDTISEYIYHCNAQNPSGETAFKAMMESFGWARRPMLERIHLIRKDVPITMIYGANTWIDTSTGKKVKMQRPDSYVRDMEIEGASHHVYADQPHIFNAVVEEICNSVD
#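 Assay system: mouse ABHD4 enzyme, wild type / Also added: fluorescent activity-based probe FP-Rh / Doses: single nominal dose of 8.92 µM, 0.89% DMSO final / Timing: 45 min compound pre-incubation plus 60 min probe step, 25 °C / Signal: FP readout, ex 525 nm / em 598 nm / Control set: S159A mutant/DMSO as 100%, compound-well median as 0%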
# SIAE inh conf – confirmation of human SIAE inhibitors | actives 13% (n = 2,300) | SIAE FP-Rh activity-based probe, fluorescence polarization | inhibition, % at 9.66 µM | shares compounds with SIAE inh;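 active = mean inhibition of the replicates above the hit cutoff set in the primary screen, cut at about 17% in these data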;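 note: inhibitors lower polarization as more probe stays unbound to SIAE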
# A number is an active result; 0 = inactive; - = no result shown.
SMILES,TDP2 inh,HTRA1 inh,LEDGF integ inh,SIAE inh,TCR CD3 inh,ABHD4 inh,SIAE inh conf
CCOc1cc(/C=C2/SC(=S)N(Cc3ccccc3)C2=O)ccc1O,0,0,0,0,0,0,-
COc1ccc2[nH]c(C)c(CCNC(=S)Nc3cccc(C)c3C)c2c1,0,0,0,18,0,0,0
Cc1nc2ccc(N=NC3=C(O)CCCC3=O)cc2s1,0,0,0,0,0,0,-
O=c1oc2ccccc2nc1/C=C(\O)c1ccc(Br)cc1,-,0,-,-,-,-,-
O=C(c1ccco1)N(c1ccccn1)c1ccccn1,0,0,0,0,0,0,-
CN(Cc1ccccc1)C(=O)OCc1cn(Cc2cccc(Cl)c2)nn1,0,-,0,0,-,0,-
Cn1c(CC(=O)NNC(=O)c2ccccc2[N+](=O)[O-])nc2ccccc21,0,0,0,0,0,0,-
O=C(CC[C@H]1O[C@@H](n2cnc3c(NC(=O)c4ccccc4)ncnc32)[C@H](O)[C@@H]1O)NCCCN1CCOCC1,0,-,0,19,0,0,0
O=C1c2ccccc2C2=Nc3ccccc3SC(c3cccc(F)c3)C12 (configuration not stated),0,0,0,17.9,0,0,0
Cc1cc(=O)[nH]c(SCC(=O)Nc2ccc(F)c(F)c2)n1,0,-,0,0,-,0,-
COc1cccc(OCC(O)CN2CCN(c3ccc(Cl)cc3)CC2)c1 (configuration not stated),0,0,0,19,0,0,0
COC1(NC(=O)c2ccccc2)C(C)=CC(=O)C=C1C,0,0,0,0,0,0,-
O=[N+]([O-])c1cccc(NN=Nc2ccccc2)c1,0,0,0,0,0,0,-
CC(=O)Nc1ccc(S(=O)(=O)N2CCN(c3ccc(C(C)=O)cc3)CC2)cc1,0,-,0,0,0,0,-
S=c1nc(-c2csc3c2CCCC3)[nH][nH]1,0,0,0,0,0,0,-
COc1ccc(NC(=O)COC(=O)Cc2ccsc2)c(OC)c1,0,0,0,0,0,0,-
CCN1CCN(C(=O)/C(=C/c2ccco2)NC(=O)c2ccccc2)CC1,0,0,0,18,0,0,0
C[n+]1ccc2[nH]c3ccccc3c2c1,0,-,0,26,0,0,0
Cc1cccc(-c2c3c(=O)n(C)c(=O)n(C)c3cn2CC2CCCO2)c1 (configuration not stated),0,0,0,19,0,0,0
CCOC(=O)Cc1csc(NS(=O)(=O)c2ccc(F)cc2)n1,0,0,0,19.2,0,0,0
Cc1ccsc1/C=N/N=C/c1sccc1C,0,0,0,0,0,0,-
CC(CC(=O)N1CCN(S(=O)(=O)c2ccc(Cl)cc2)CC1)n1cncn1 (configuration not stated),0,0,0,18.5,0,0,0
S=C(NNc1ccnc2cc(Cl)ccc12)Nc1ccccc1Cl,0,0,0,24,0,0,20
Nc1cccc2c(O)cc(S(=O)(=O)O)cc12,-,0,-,-,-,-,-
COc1ccc(CCC(=O)N2CCCC(Nc3ccc(C)c(C)c3)C2)cc1OC (configuration not stated),0,0,0,17,0,0,0
O=C(N[C@H](CO)Cc1ccccc1)[C@H]1O[C@@H](n2ccc(=O)[nH]c2=O)[C@H](O)[C@@H]1O,0,-,0,47.7,0,0,43.9
S=c1[nH]nc(-c2ccc(Cl)cc2)n1/N=C/c1ccco1,0,0,0,0,0,0,-
Cc1cc(C(=O)COC(=O)c2ccc[nH]c2=O)c(C)n1C1CC1,0,0,0,23,0,0,0
COc1cc(NS(=O)(=O)c2ccc(NC(=O)CCC(=O)O)cc2)nc(OC)n1,0,0,0,17,0,0,0
COc1cc(C(=O)Nc2ccccc2SCc2cc(=O)n3nc(C)sc3n2)cc(OC)c1OC,0,0,0,0,0,0,-

# Bioassay records from PubChem BioAssay.
